Calls of active or inactive are those of the source. No cut-off for these calls is given here.
Key:
Rattus norvegicus [1] = organism: Rattus norvegicus; test: DA agonist induced behavior was charecterised by increased locomotion, sniffing and licking.+ indicates low intensity of behavioral effect; format: functional, organism-based
Outline: (§1)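 Male Sprague-Dawley rats (200-300 g) given reserpine 5 mg/kg sc in the neck 18 h before testing. The test compound, in 0.9% saline, was given sc in the neck (n = 4-5). Rats were placed singly in photocell motility meters right after dosing. Counts were recorded over 30 min, alongside gross behavioural observation of 5-HT and DA signs. Statistics: ANOVA with Fischer's PLSD versus reserpine controls.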

Rattus norvegicus [2] = test: post-synaptic agonistic effects by increase in locomotor activity at the dose of 1.0 umol/kg, sc in reserpinized rat; format: functional; outline: as §1
[3] = molecular target: T1, Dopamine receptor (Rattus norvegicus) (UniProt P25115+P19020+P30729+P18901+P61169); test: Effective dose for half-maximal decrease in the accumulation of DOPA in reserpinized rat brain limbic area by sc administration; format: functional, organism-based
Outline: (§2)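 Male Sprague-Dawley rats (200-300 g) got reserpine 5 mg/kg sc 18 h before. The test drug (saline) was given sc or po (po rats fasted 18 h), with NSD 1015, 30 min before decapitation. DOPA and 5-HTP in limbic, striatal and hemispheral tissue were measured by HPLC-ED. ED50 (half-maximal decrease) was taken from 4-6-dose curves, with deviation estimated graphically from SEM.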

Rattus norvegicus [4] = test: Effective dose for half-maximal decrease in the accumulation of 5-hydroxytryptophan (5-HTP) in reserpinized rat brain limbic area by sc administration; Inactive; format: functional, organism-based; outline: as §2
[5] = molecular target: T1, Dopamine receptor (Rattus norvegicus); test: Effective dose for half-maximal decrease in the accumulation of DOPA in reserpinized rat brain striatal area by sc administration; format: functional, organism-based; outline: as §2
[6] = molecular target: T1, Dopamine receptor (Rattus norvegicus); test: Effective dose for half-maximal decrease in the accumulation of DOPA in reserpinized rat brain hemispheral area by sc administration; Inactive; format: functional, organism-based; outline: as §2
Rattus norvegicus [7] = test: Effective dose for half-maximal decrease in the accumulation of 5-hydroxytryptophan (5-HTP) in reserpinized rat brain hemispheral area by sc administration; Inactive; format: functional, organism-based; outline: as §2
Rattus norvegicus [8] = test: Effective dose for half-maximal decrease in the accumulation of 5-hydroxytryptophan (5-HTP) in reserpinized rat brain striatal area by sc administration; Inactive; format: functional, organism-based; outline: as §2
[9] = molecular target: T2, 5-hydroxytryptamine receptor 1A (Rattus norvegicus, UniProt P19327); test: Binding affinity against 5-hydroxytryptamine 1A receptor in homogenated rat brain tissue, using by [3H]8-OH-DPAT as radioligand; format: tissue-based
T2 sequence (P19327 whole entry): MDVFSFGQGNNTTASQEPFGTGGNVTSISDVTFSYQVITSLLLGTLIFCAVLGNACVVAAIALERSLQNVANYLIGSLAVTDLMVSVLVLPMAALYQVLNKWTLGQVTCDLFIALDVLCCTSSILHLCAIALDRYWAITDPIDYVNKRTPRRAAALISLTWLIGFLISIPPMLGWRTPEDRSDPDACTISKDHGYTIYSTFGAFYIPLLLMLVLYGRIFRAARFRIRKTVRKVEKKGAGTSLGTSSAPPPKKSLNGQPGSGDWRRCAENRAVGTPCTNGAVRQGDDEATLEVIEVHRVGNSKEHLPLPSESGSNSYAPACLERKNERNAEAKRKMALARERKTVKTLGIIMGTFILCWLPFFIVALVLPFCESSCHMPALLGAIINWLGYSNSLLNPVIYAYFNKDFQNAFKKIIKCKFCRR
Outline: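 Rat brain homogenate was washed and preincubated in 50 mM Tris (pH 8.0) containing NaCl, CaCl2 and MgCl2, plus 10 μM pargyline. Nonspecific binding was defined with 10 μM 5-HT. Six drug concentrations (10⁻⁴-10⁻⁹ M) were tested, triplicate or single run. IC50 came from a semilog plot with linear regression.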

[10] = molecular target: T1, Dopamine receptor (Rattus norvegicus); test: Effective dose for half-maximal decrease in the accumulation of DOPA in reserpinized rat brain limbic area by po administration; format: functional, organism-based; outline: as §2
[11] = Half-lives were estimated from the elimination phase of the blood conc-time curve after oral administration; format: ADME, organism-based; conditions: whole blood
Outline: (§3)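 Male Sprague-Dawley rats (300 g) with arterial catheters were dosed 24 h after surgery. Doses: 40 μmol/kg po by gavage and 5 μmol/kg iv, or 20 po and 1 iv. Po rats were fasted 18 h. Blood was sampled from 5 min to 12 h and measured by GC-MS after extraction at pH 11 against an internal standard, samples in duplicate. AUC po/iv came from n = 4 per route. Half-life was read graphically from the oral elimination phase.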

[12] = Area under curve ratio was determined (po/iv); format: functional; outline: as §3
D(2) dopamine receptor [13] = molecular target: T3, D(2) dopamine receptor (Rattus norvegicus, UniProt P61169); test: Binding affinity against dopamine receptor D2 in homogenated rat brain tissue, using by ([3H]N00437) as radioligand; format: tissue-based
T3 sequence (P61169 whole entry): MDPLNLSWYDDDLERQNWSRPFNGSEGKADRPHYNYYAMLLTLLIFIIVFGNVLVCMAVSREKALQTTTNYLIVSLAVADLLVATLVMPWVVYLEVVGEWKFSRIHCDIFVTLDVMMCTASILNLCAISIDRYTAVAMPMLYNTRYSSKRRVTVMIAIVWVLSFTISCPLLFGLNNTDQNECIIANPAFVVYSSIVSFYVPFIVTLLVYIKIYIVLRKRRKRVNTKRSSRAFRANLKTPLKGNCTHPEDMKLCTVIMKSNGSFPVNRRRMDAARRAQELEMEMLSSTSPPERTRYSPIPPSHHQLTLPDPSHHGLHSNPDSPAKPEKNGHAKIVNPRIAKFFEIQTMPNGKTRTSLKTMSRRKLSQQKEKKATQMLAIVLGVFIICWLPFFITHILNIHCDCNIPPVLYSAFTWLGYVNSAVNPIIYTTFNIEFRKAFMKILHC
Outline: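 Striata from male Wistar rats were washed in Tris (pH 7.5) containing EDTA, KCl and CaCl2. Tissue (1.25 mg original) was incubated with 0.2 nM [3H]-N-0437 (final) for 90 min at 25 °C, then filtered and counted by scintillation. Nonspecific binding was defined with 1 μM 6,7-ADTN. IC50 was read from a hand-fitted sigmoid curve, in triplicate.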

Rattus norvegicus [14] = test: Effective dose for half-maximal decrease in the accumulation of 5-hydroxytryptophan (5-HTP) in reserpinized rat brain hemispheral area by sc administration; Partial response at the highest dose tested; format: functional, organism-based; outline: as §2
Rattus norvegicus [15] = test: Effective dose for half-maximal decrease in the accumulation of 5-hydroxytryptophan (5-HTP) in reserpinized rat brain striatal area by sc administration; Partial response at the highest dose tested; format: functional, organism-based; outline: as §2
Rattus norvegicus [16] = organism: Rattus norvegicus; test: DA agonist induced behavior was charecterised by increased locomotion, sniffing and licking.++ indicates high intensity of behavioral effect; format: functional, organism-based; outline: as §1
[17] = molecular target: T1, Dopamine receptor (Rattus norvegicus); test: Effective dose for half-maximal decrease in the accumulation of DOPA in reserpinized rat brain hemispheral area by sc administration; Partial response at the highest dose tested; format: functional, organism-based; outline: as §2
Rattus norvegicus [18] = test: Effective dose for half-maximal decrease in the accumulation of 5-hydroxytryptophan (5-HTP) in reserpinized rat brain striatal area by po administration; Partial response at the highest dose tested; format: functional, organism-based; outline: as §2
D(2) dopamine receptor [19] = molecular target: T3, D(2) dopamine receptor; test: Binding affinity against dopamine receptor D2 in rat brain tissue using [3H]spiperone; format: tissue-based
Outline: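 Rat striatal membranes were prepared in 50 mM potassium phosphate (pH 7.4). They were incubated with 0.5 nM [3H]spiperone (3 mg original tissue) for 10 min at 37 °C. Specific binding was defined with 10 μM 6,7-ADTN. Six drug concentrations (10⁻⁴-10⁻⁹ M) were tested, in triplicate or in a single experiment.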

[20] = Effective dose for half-maximal decrease in the accumulation of 5-hydroxytryptophan (5-HTP) in reserpinized rat brain hemispheral area by po administration; format: functional; outline: as §2
[21] = Effective dose for half-maximal decrease in the accumulation of 5-hydroxytryptophan (5-HTP) in reserpinized rat brain limbic area by po administration; format: functional; outline: as §2
Rattus norvegicus [22] = test: post-synaptic agonistic effects by increase in locomotor activity at the dose of 50 umol/kg, sc in reserpinized rat; format: functional
[23] = molecular target: T1, Dopamine receptor (Rattus norvegicus); test: Effective dose for half-maximal decrease in the accumulation of DOPA in reserpinized rat brain striatal area by po administration; format: functional, organism-based; outline: as §2
[24] = molecular target: T1, Dopamine receptor (Rattus norvegicus); test: Effective dose for half-maximal decrease in the accumulation of DOPA in reserpinized rat brain hemispheral area by po administration; format: functional, organism-based; outline: as §2
[25] = Effective dose for half-maximal decrease in the accumulation of 5-hydroxytryptophan (5-HTP) in reserpinized rat brain striatal area by po administration; format: functional; outline: as §2
Rattus norvegicus [26] = test: post-synaptic agonistic effects by increase in locomotor activity at the dose of 2.2 umol/kg, sc in reserpinized rat; format: functional
Rattus norvegicus [27] = test: post-synaptic agonistic effects by increase in locomotor activity at the dose of 12.5 umol/kg, sc in reserpinized rat (p<0.005); format: functional; outline: as §1

Compound | Behavioral observation (Rattus norvegicus [1]) | ED50 [3] [µmol/kg] | ED50 (Rattus norvegicus [4]) | ED50 [5] [µmol/kg] | ED50 [6] | ED50 (Rattus norvegicus [7]) | ED50 (Rattus norvegicus [8]) | Ki [9] [nM] | ED50 [10] [µmol/kg] | Ki (D(2) dopamine receptor [13]) [nM] | Ki (D(2) dopamine receptor [19]) [nM] | ED50 [20] [µmol/kg] | ED50 [21] [µmol/kg] | ED50 [23] [µmol/kg] | other results
CCCN(CCC)C1CCc2ccc(O)cc2C1 (stereo not drawn) | Partially active | 0.03 | inactive | 0.03 | inactive | inactive | inactive | 2800 |  |  |  |  |  |  | Counts/30 (Rattus norvegicus [2]): 160 counts/30 min
CCCN(CCC)C1CCc2c(cccc2OS(=O)(=O)C(F)(F)F)C1 (stereo not drawn) |  | 0.4 | inactive | 0.5 |  |  |  | 160 | 6.2 | 28 | 64 | 5.4 | 3 | 7.9 | half-life [11]: 1.5 h; Ratio [12]: 8.5; ED50 (Rattus norvegicus [14]): Weak activity; ED50 (Rattus norvegicus [15]): Weak activity; Behavioral observation (Rattus norvegicus [16]): Active; ED50 [17]: Weak activity; ED50 (Rattus norvegicus [18]): Weak activity; Counts/30 min (Rattus norvegicus [22]): 170
CCCN(CCC)C1CCc2c(cccc2OC)C1 (stereo not drawn) |  | 0.01 | inactive | 0.02 | inactive | inactive | inactive | 440 | 0.2 |  | 100 | 0.3 | 0.4 | 0.2 | ED50 [24]: 0.3 µmol/kg; ED50 [25]: 0.5 µmol/kg
CCCN(CCC)[C@@H]1CCc2ccc(O)cc2C1 | Partially active |  | inactive |  |  | inactive | inactive | 3260 |  |  |  |  |  |  | Counts/30 (Rattus norvegicus [26]): 100 counts/30 min
CCCN(CCC)C1CCc2cc(OS(=O)(=O)C(F)(F)F)ccc2C1 (stereo not drawn) |  | 2 | inactive | 1.3 | inactive | inactive | inactive | 16000 |  | 99 | 1570 |  |  |  | Behavioral syndrome (Rattus norvegicus [1]): Partially active; Counts/30 (Rattus norvegicus [27]): 80 min

From ChEMBL document CHEMBL1126882, “Orally active central dopamine and serotonin receptor ligands: 5-, 6-, 7-, and 8-[[trifluoromethyl)sulfonyl]oxy]-2-(di-n-propylamino)tetralins and the formation of active metabolites in vivo” (J Med Chem, 1993)
